Series [1] can be described thus: Ratio of drug concentration in BALB/c mouse lung to plasma at 20 mg/kg, po measured upto 24 hrs in presence of 10 mg/kg encequidar by LC-MS/MS analysis. The series is classed as ADME, organism-based.
Series [2] is described as follows: Toxicity in athymic nude mouse xenografted with human MDA-MB-231 cells assessed as reduction in body weight at 40 mg/kg, po administered every other day for 4 doses in presence of 16 mg/kg encequidar and monitored for 70 to 82 days. The series is classed as organism-based. Further details: scale not given: the % may be the effect or the level left. To be noted: in vivo, time 70-82 day. The method, boiled down:
(§1)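 Female athymic NCr-nu mice (n = 10/group) bearing subcutaneous MDA-MB-231 xenografts were treated from day 8. […] Individual body weights were monitored for 82 days after implantation.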

The nature of series [3]: Toxicity in athymic nude mouse xenografted with human MDA-MB-231 cells assessed as reduction in body weight at 20 mg/kg, po administered every other day for 4 doses in presence of 8 mg/kg encequidar and monitored for 70 to 82 days. The series is classed as organism-based. Conditions: in vivo, time 70-82 day. The method, boiled down: as §1
The next series concerns SK-OV-3. Kind of series: Antitumor activity against human SK-OV-3 cells xenografted in athymic nude mouse assessed as tumor growth inhibition in presence of encequidar. The series is classed as functional.
Series [4] addresses T1, Broad substrate specificity ATP-binding cassette transporter ABCG2 (Homo sapiens, UniProt Q9UNQ0).
T1 sequence (Q9UNQ0 whole entry): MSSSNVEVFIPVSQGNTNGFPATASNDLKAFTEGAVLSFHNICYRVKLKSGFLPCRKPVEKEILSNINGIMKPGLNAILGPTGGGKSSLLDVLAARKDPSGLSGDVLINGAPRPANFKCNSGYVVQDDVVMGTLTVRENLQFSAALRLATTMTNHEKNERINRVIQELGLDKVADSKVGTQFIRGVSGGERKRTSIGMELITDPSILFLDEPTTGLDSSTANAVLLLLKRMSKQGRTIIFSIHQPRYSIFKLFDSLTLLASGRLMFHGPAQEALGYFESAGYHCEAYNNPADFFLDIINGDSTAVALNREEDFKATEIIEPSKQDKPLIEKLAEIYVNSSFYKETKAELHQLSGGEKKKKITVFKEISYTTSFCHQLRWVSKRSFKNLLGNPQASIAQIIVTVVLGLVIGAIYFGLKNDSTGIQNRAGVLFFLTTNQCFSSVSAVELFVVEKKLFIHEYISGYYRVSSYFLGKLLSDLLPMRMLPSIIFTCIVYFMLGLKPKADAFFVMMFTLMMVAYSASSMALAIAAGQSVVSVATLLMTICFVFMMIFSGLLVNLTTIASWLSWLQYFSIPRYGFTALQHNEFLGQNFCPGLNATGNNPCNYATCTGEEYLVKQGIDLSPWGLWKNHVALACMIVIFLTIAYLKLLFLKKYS
Briefly: Inhibition of sulfasalazine-stimulated BCRP ATP ase activity (unknown origin).

Series [5] in a line: Aqueous solubility of compound at pH 3.8. Format: physicochemical. Conditions: aqueous solution.
Series [6] has as its target T2, Organic anion transporter 3 (Homo sapiens, UniProt Q8TCC7).
T2 sequence (Q8TCC7 whole entry): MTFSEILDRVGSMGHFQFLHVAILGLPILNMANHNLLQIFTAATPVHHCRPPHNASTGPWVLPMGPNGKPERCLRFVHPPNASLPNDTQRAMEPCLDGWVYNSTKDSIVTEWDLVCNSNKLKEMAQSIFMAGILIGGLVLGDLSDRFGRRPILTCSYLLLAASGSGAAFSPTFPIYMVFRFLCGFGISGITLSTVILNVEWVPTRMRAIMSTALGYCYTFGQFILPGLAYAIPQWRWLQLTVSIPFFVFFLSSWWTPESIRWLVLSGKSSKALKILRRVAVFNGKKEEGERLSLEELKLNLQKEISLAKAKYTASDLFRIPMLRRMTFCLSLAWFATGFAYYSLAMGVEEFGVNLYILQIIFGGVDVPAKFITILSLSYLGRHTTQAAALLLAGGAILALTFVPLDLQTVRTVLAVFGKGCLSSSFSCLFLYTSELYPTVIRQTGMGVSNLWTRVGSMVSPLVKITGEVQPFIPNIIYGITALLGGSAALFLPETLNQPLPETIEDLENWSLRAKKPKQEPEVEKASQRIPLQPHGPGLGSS
Kind of series: Inhibition of human OAT3 assessed as reduction in intracellular probe substrate accumulation upto 100 uM by microplate scintillation counter analysis relative to control. Format: cell-based. The method, boiled down:
(§2)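 Cellular uptake-inhibition assays used Chinese hamster ovary, HEK293 or MDCKII cells stably expressing the respective human SLC transporter, run alongside the corresponding control cells. Inhibitor was tested at concentrations up to 100 μM.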

For series [7], the target named is T3, Solute carrier organic anion transporter family member 1B3 (Homo sapiens, UniProt Q9NPD5).
T3 sequence (Q9NPD5 whole entry): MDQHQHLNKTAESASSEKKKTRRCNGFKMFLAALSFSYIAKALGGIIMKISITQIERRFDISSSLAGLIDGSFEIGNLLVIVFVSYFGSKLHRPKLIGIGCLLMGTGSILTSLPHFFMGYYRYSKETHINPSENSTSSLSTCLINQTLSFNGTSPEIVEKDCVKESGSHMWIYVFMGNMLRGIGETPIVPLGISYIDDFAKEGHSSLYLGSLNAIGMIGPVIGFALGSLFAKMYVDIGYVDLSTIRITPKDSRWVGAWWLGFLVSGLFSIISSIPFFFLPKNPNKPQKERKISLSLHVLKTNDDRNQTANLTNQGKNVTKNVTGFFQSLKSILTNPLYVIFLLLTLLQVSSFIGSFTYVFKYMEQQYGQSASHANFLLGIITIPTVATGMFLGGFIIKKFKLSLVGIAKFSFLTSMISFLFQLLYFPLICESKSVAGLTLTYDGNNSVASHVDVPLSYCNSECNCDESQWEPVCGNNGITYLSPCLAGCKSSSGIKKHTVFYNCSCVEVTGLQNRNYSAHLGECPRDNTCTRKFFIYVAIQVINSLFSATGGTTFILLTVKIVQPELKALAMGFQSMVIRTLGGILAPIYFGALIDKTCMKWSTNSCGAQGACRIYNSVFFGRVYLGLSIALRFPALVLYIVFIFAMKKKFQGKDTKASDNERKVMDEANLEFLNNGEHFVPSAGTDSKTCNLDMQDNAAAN
Briefly: Inhibition of human OATP1B3 assessed as reduction in intracellular probe substrate accumulation upto 100 uM by microplate scintillation counter analysis relative to control. Format: cell-based. The method, boiled down: as §2

Series [8] is described as follows: Half life in Sprague-Dawley rat at 3 mg/kg, iv measured upto 48 hrs by LC-MS/MS analysis. Format: ADME, organism-based. To be noted: in vivo. The method, boiled down:
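Plasma pharmacokinetics in male Sprague-Dawley rats and male Beagle dogs (n = 3 per species), each given a single dose by IV at 3 mg/kg and by PO at 10 mg/kg. Cmax, Tmax, T1/2 and AUClast were derived for each route. F (%) was calculated from the PO and IV AUClast.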

Series [9] in a line: AUClast in Sprague-Dawley rat at 10 mg/kg, po measured upto 48 hrs by LC-MS/MS analysis. To be noted: in vivo. Format: ADME, organism-based. Also noted: route oral, dose 10 mg/kg, time <=48. The method in brief: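 Single dose in male Sprague-Dawley rats and male Beagle dogs (n = 3 per species), given 3 mg/kg IV or 10 mg/kg PO. Plasma was sampled to derive Cmax, Tmax, T1/2 and AUClast by each route. Oral bioavailability (F) was calculated from the PO and IV AUClast.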

Series [10] can be described thus: Cmax in human at 900 mg, po administered as single dose. The series is classed as ADME, organism-based. Further details: route oral, dose 900 mg. Conditions: in vivo.
Series [11] can be described thus: Drug distribution in Sprague-Dawley rat bile. To be noted: in vivo. Format: ADME, tissue-based.

In brackets after ≈: the same amount, converted by molar mass. Activity calls are given as the source filed them. The rule behind the calls is not given here. A value given as a limit tells only on which side of the number the result lay.

On to `CC(=O)O[C@H]1C(=O)[C@@]2(C)[C@H]([C@H](OC(=O)c3ccccc3)[C@]3(O)C[C@H](OC(=O)[C@H](O)[C@@H](NC(=O)c4ccccc4)c4ccccc4)C(C)=C1C3(C)C)[C@]1(OC(C)=O)CO[C@@H]1C[C@@H]2O` [PACLITAXEL], for which the partition ratio (Kp) at 24 h in series [1] is more than 1. Further, the figures for the Activity in series [2] and in [3] were 5% and “Non-Toxic”, respectively. In the series with SK-OV-3, the result was Active.

In series [4], `COc1cc2c(cc1OC)CN(CCc1ccc(-n3nnc(-c4cc(OC)c(OC)cc4NC(=O)c4cc(=O)c5ccccc5o4)n3)cc1)CC2` had an IC50 of more than 3.72 µM. The solubility in [5] was 0.219 µg/mL (≈ 0.318 µM). Besides, the “inhibition (INH)” value in [6] and in series [7] was less than 50% each time. This molecule also gave a half-life in series [8] of 888 min. The molecule further showed an area under the curve AUC(0-t) at 48 h in series [9] of 129 ng·h/mL. The same molecule registered a Cmax in series [10] of 6.6 ng/mL. The Drug uptake entry in series [11] is recorded as “Active”.
